According to ChEMBL document CHEMBL3868590, “Quambalarine B, a Secondary Metabolite from Quambalaria cyanescens with Potential Anticancer Properties” (J Nat Prod, 2016):
Calls of active or inactive are those of the source. No cut-off for these calls is given here.

Legend:
REH [1] = test: Decrease in C-MYC mRNA level in human REH cells at EC50 measured after 24 hrs by RT-qPCR analysis; format: functional, cell-based
[2] = Cytotoxicity against CD14+ monocytes in human PBMC population assessed as viable cells at 15 umol/L measured after 24 hrs by Hoechst-33258 staining-based FACS analysis (reference value: 13.8%); format: toxicity, cell-based, Monocyte; conditions: read-out: Activity
Method in brief: (§1)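 PBMC were isolated from blood on a Ficoll-Paque gradient and seeded at 1 × 10^5 cells/well in 400 μL RPMI1640. Cells were exposed to a range of compound concentrations for 24 h. Viable CD3+, CD14+ and CD20+ populations were measured as Hoechst 33258-negative singlets by flow cytometry. EC50 was obtained by five-parameter nonlinear regression.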

[3] = biological target: Myc proto-oncogene protein (Homo sapiens) (UniProt P01106); test: Inhibition of C-MYC in human NALM6 cells assessed as decrease in GLS level at EC50 measured after 24 hrs by RT-qPCR analysis; format: cell-based; conditions: NALM-6
NALM-6 [4] = test: Cytostatic activity against eFluor670-labelled human NALM6 cells assessed as live cells at 2 umol/L measured immediately after compound addition by Hoechst-33258 staining-based FACS analysis (reference value: 95.8%); format: functional
[5] = Downregulation of P70S6K protein expression in human REH cells at EC50 measured after 24 hrs by immunoblot analysis; format: functional, cell-based
Method in brief: (§2)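 Cells prepared as for RT-qPCR (7.5 × 10^5 cells/mL). Treated either with the line-specific EC50 concentration over a time course, or 24 h with graded concentrations up to that EC50. Cells washed with phosphatase inhibitors and lysed in RIPA; 40 μg protein per lane on SDS-PAGE, then nitrocellulose. Immunoblotted for C-MYC, P70S6K, p-P70S6K (Ser424) and actin.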

Jurkat [6] = test: Cytostatic activity against eFluor670-labelled human Jurkat cells assessed as live cells at 2 umol/L measured on day 2 by Hoechst-33258 staining-based FACS analysis (reference value: 97%); format: functional
REH [7] = test: Cytostatic activity against eFluor670-labelled human REH cells assessed as live cells at 2 umol/L measured on day 2 by Hoechst-33258 staining-based FACS analysis (reference value: 90.8%); format: functional
Jurkat [8] = test: Cytostatic activity against human Jurkat cells assessed as population doubling level at 2 umol/L after 6 days using Burker counting chamber (reference value: 3.25); format: functional
Method in brief: (§3)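 Cells were seeded at 2.5 × 10^5 cells/mL in DMSO-containing medium, with or without 2 μmol/L compound. Cells were counted daily in a Bürker chamber. PDL was calculated as log(Nf/N0)/log 2 over 6 days. Values are mean ± SD of three experiments, compared with DMSO controls.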

[9] = biological target: Myc proto-oncogene protein (Homo sapiens) (UniProt P01106); test: Inhibition of C-MYC in human REH cells assessed as decrease in LDHA level at EC50 measured after 24 hrs by RT-qPCR analysis; format: cell-based
Jurkat [10] = test: Cytostatic activity against eFluor670-labelled human Jurkat cells assessed as live cells at 2 umol/L measured on day 5 by Hoechst-33258 staining-based FACS analysis (reference value: 97%); format: functional
[11] = biological target: Myc proto-oncogene protein (Homo sapiens) (UniProt P01106); test: Inhibition of C-MYC in human Jurkat cells assessed as decrease in GLS level at EC50 measured after 24 hrs by RT-qPCR analysis; format: cell-based
Jurkat [12] = test: Inhibition of P70S6K in human Jurkat cells assessed as decrease in phosphorylated P70S6K expression at EC50 by immunoblot analysis; format: cell-based; conditions: TDE = time-dependent effect; method in brief: as §2
NALM-6 [13] = test: Inhibition of P70S6K in human NALM6 cells assessed as decrease in C-MYC expression at 2 to 20 umol/L by immunoblot analysis; format: cell-based; conditions: TDE = time-dependent effect; method in brief: as §2
NALM-6 [14] = test: Decrease in C-MYC mRNA level in human NALM6 cells at EC50 measured after 24 hrs by RT-qPCR analysis; format: functional, cell-based
[15] = Cytotoxicity against human Jurkat cells assessed as reduction in viable cells measured after 24 hrs by Hoechst-33258 staining-based FACS analysis; format: functional, cell-based
Method in brief: (§4)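 Leukemic lines kept in RPMI1640 with 10% FBS, penicillin/streptomycin, 37 °C, 5% CO2. Seeded at 2 × 10^5 cells/mL and exposed 24 h to a range of compound concentrations (DMSO stock); medium and DMSO negative controls. Live fraction taken from Hoechst 33258-negative singlets by flow cytometry. EC50 from five-parameter nonlinear regression.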

[16] = Cytotoxicity against B lymphocytes in human PBMC population assessed as reduction in viable cells measured after 24 hrs by Hoechst-33258 staining-based FACS analysis; format: toxicity, cell-based, B-cell; method in brief: as §1
NALM-6 [17] = test: Cytostatic activity against eFluor670-labelled human NALM6 cells assessed as live cells at 2 umol/L measured on day 3 by Hoechst-33258 staining-based FACS analysis (reference value: 98.6%); format: functional
Jurkat [18] = test: Inhibition of P70S6K in human Jurkat cells assessed as inhibition of phosphorylated P70S6K expression up to 20 umol/L measured after 24 hrs by immunoblot analysis; format: cell-based; method in brief: as §2
[19] = Cytotoxicity against human REH cells assessed as reduction in viable cells measured after 24 hrs by Hoechst-33258 staining-based FACS analysis; format: functional, cell-based; method in brief: as §4
Jurkat [20] = test: Cytostatic activity against human Jurkat cells at 2 umol/L measured after 2 to 3 days using Burker counting chamber; format: functional, cell-based; method in brief: as §3
[21] = Cytotoxicity against PHA/LPS-stimulated CD3-positive T-lymphocytes in eFluor-670-labeled human PBMC assessed as divided cells at 2 umol/L administered post 18 hrs of PHA/LPS-stimulation measured after 72 hrs by Hoechst-33258 staining-based FACS analysis (reference value: 24.2%); format: toxicity; conditions: t-cell, 2 µM
Method in brief: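 PBMC were labelled with 1 μmol/L CPD, stimulated with PHA (5 μg/mL) plus LPS (1 μg/mL), and seeded at 3 × 10^5 cells/well in 300 μL. Compound was added after 18 h and left for 72 h. Cells were stained with anti-CD3. Unstimulated cells set the CPD+ gate. Proliferation index, division index and % divided were calculated for CPD+CD3+ Hoechst-negative cells.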

[22] = biological target: Myc proto-oncogene protein (Homo sapiens) (UniProt P01106); test: Inhibition of C-MYC in human Jurkat cells assessed as decrease in LDHA level at EC50 measured after 24 hrs by RT-qPCR analysis; format: cell-based
[23] = Cytotoxicity against CD3+ T-lymphocytes in human PBMC population assessed as reduction in viable cells measured after 24 hrs by Hoechst-33258 staining-based FACS analysis; format: toxicity, cell-based, T-cell; method in brief: as §1
REH [24] = test: Cytostatic activity against eFluor670-labelled human REH cells assessed as live cells at 2 umol/L measured on day 1 by Hoechst-33258 staining-based FACS analysis (reference value: 89.8%); format: functional
NALM-6 [25] = test: Inhibition of P70S6K in human NALM6 cells assessed as decrease in C-MYC expression measured after 24 hrs by immunoblot analysis; format: cell-based; method in brief: as §2
[26] = biological target: Myc proto-oncogene protein (Homo sapiens) (UniProt P01106); test: Inhibition of C-MYC in human NALM6 cells assessed as decrease in PKM2 level at EC50 measured after 24 hrs by RT-qPCR analysis; format: cell-based; conditions: NALM-6
NALM-6 [27] = test: Cytostatic activity against human NALM6 cells assessed as population doubling level at 2 umol/L after 6 days using Burker counting chamber (reference value: 3.44); format: functional; method in brief: as §3
[28] = biological target: Myc proto-oncogene protein (Homo sapiens) (UniProt P01106); test: Inhibition of C-MYC in human NALM6 cells assessed as decrease in LDHA level at EC50 measured after 24 hrs by RT-qPCR analysis; format: cell-based; conditions: NALM-6

Chain of Myc proto-oncogene protein (Homo sapiens) (P01106 whole entry): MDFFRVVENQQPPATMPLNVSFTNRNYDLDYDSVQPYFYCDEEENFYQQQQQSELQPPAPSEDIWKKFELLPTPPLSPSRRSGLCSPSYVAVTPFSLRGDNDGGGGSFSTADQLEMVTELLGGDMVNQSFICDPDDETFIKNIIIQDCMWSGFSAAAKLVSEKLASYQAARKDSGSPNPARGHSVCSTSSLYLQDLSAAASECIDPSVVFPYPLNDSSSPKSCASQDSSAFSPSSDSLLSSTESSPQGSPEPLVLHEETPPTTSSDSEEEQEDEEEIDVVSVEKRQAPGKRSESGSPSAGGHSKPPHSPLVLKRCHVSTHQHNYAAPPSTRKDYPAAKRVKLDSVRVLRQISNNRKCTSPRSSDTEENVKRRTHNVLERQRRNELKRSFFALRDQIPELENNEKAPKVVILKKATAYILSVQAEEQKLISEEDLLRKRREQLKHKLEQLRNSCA

In the case of `CCCCCC(=O)C1=C(O)C(=O)c2c(O)c(O)cc(O)c2C1=O`, the Activity (REH [1]) is reported as “Active”, the viability at 24 h, 15 µM [2] is reported as 8.1% and the inhibition [3] is reported as “Active”. The Activity (NALM-6 [4]) was 95.8%, the Activity [5] was “Active” and the Activity (Jurkat [6]) was 70.1%. The Activity (REH [7]) was 40.2%, the Activity (Jurkat [8]) was 1.64 and the inhibition [9] was “Active”. For the same compound, the Activity (Jurkat [10]) was 25.5%, the inhibition [11] was “Active” and the inhibition (Jurkat [12]) was “Tde”. The inhibition (NALM-6 [13]) was “Tde”, the Activity (NALM-6 [14]) was “Active” and the EC50 [15] was 7.41 µM. For the same compound, the EC50 at 24 h [16] was greater than 50 µM, the Activity (NALM-6 [17]) was 98.1% and the inhibition (Jurkat [18]) was “Active”. For the same compound, the EC50 [19] was 22 µM, the Activity (Jurkat [20]) was “Active” and the Activity [21] was 15.9%. For the same compound, the inhibition [22] was “Active”, the EC50 at 24 h [23] was 65.7 µM and the Activity (REH [24]) was 74.9%. For the same compound, the inhibition (NALM-6 [25]) was “Dose-dependent effect”, the inhibition [26] was “Active” and the Activity (NALM-6 [27]) was 1.75. The inhibition [28] was “Active”.
